Test results taken from ChEMBL document CHEMBL1155242, “Radiolabeled 5-iodo-3'-O-(17beta-succinyl-5alpha-androstan-3-one)-2'-deoxyuridine and its 5'-monophosphate for imaging and therapy of androgen receptor-positive cancers: synthesis and biological evaluation” (J Med Chem, 2009).

Assays:
[1] = Stability in mouse serum assessed as intact compound remaining at 20 uCi after 40 mins by size-exclusion HPLC analysis; type: ADME, cell-free; conditions: read-out: Stability
Outline: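 The compound was incubated in mouse serum, which lacks circulating SHBG. Aliquots were analysed on size-exclusion HPLC (TSK3000; phosphate/Na2SO4 buffer, pH 6.8, then an acetonitrile gradient). Extracts were analysed by C18 reversed-phase HPLC to measure intact compound remaining over time.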

[2] = molecular target: T1, Sex hormone-binding globulin (Homo sapiens, UniProt P04278); assay: Binding affinity to human sex hormone binding globulin at 20 uCi after 60 mins by reversed phase HPLC analysis; type: ADME; conditions: 1 h
T1 sequence (P04278 whole entry): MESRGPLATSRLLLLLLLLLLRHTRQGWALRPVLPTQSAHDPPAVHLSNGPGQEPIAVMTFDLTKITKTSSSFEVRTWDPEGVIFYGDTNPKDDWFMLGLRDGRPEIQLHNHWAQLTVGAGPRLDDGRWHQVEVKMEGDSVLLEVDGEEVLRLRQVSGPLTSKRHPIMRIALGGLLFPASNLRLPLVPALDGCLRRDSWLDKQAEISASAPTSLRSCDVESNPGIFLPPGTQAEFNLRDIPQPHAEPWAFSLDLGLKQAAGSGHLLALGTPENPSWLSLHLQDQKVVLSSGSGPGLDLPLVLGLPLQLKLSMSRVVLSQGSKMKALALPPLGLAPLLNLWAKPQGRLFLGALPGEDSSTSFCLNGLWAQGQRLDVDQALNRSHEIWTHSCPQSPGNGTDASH

Mus musculus [3] = assay: Toxicity in athymic NCr mouse xenografted with human OVCAR-3 cells assessed as hemoglobin level at 0.25 mCi, ip administered 31 days after tumor implantation as single bolus dose measured 55 days after implantation […] in presence of SHBG (RVb= 11.5 +/- 1.3 g/dL); type: organism-based; conditions: in vivo
LNCaP = assay: Cellular uptake in nonproliferating human LNCAP cells expressing androgen receptor after 48 hrs by gamma counting in presence of 1 uM DHT relative to uptake in absence of DHT; type: ADME, cell-based
Spleen = assay: Biodistribution in spleen of athymic NCr mouse xenografted with human OVCAR-3 cells assessed per gram of tissue at an average 39.5 uCi/dose, ip administered 9 days after tumor implantation as six fractionated doses every 4 days measured after 2 weeks of last dose by gamma counting; type: ADME, organism-based; conditions: in vivo, 336 h
Outline: (§1)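 OVCAR-3-bearing and healthy athymic mice given fractionated ip doses on the six-dose every-4-days schedule; tissues, tumor and lavaged cells γ-counted at necropsy, %ID/g; DNA-bound 125I in cells measured as cpm/cell.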

[4] = Biodistribution in large intestine of athymic NCr mouse xenografted with human OVCAR-3 cells assessed per gram of tissue at an average 39.5 uCi/dose, ip administered 9 days after tumor implantation as six fractionated doses every 4 days measured after 2 weeks of last dose by gamma counting; type: ADME, organism-based; conditions: in vivo, 336 h; outline: as §1
[5] = molecular target: T2, Sex hormone-binding globulin (Oryctolagus cuniculus, UniProt P15196); assay: Binding affinity to rabbit sex hormone binding globulin at 20 uCi after 60 mins by reversed phase HPLC analysis; type: ADME; conditions: 1 h
T2 sequence (P15196 whole entry): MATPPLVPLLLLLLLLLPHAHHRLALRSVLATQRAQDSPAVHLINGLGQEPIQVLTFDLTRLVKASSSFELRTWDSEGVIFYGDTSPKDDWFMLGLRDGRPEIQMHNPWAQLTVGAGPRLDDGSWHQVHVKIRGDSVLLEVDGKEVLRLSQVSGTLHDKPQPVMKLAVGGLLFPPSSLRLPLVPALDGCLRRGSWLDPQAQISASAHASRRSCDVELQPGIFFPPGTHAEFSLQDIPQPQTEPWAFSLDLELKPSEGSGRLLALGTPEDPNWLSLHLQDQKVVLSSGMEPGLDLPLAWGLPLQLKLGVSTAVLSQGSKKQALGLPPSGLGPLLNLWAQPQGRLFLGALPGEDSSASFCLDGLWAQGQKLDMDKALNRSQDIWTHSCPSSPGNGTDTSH

Stomach = assay: Biodistribution in stomach of athymic NCr mouse xenografted with human OVCAR-3 cells assessed per gram of tissue at an average 39.5 uCi/dose, ip administered 9 days after tumor implantation as six fractionated doses every 4 days measured after 2 weeks of last dose by gamma counting; type: ADME, organism-based; conditions: in vivo, 336 h; outline: as §1
Serum = assay: Stability in human serum assessed as half life at 10 to 20 uCi/mL by reversed phase HPLC analysis; type: ADME, cell-free
Outline: (§2)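 The compound was incubated with rabbit or human serum at ambient temperature, and aliquots were taken at 1, 5 and 24 h. Aliquots were run on size-exclusion HPLC (TSK3000; 0.1 M potassium phosphate/0.1 M Na2SO4, pH 6.8, then an acetonitrile gradient). Extracts were run on C18 reversed-phase HPLC (water/acetonitrile with 0.07% TFA). Half-lives came from a monoexponential fit.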

OVCAR-3 [6] = assay: Antitumor activity against human OVCAR-3 cells xenografted in athymic NCr mouse assessed as number of cancer cells in peritoneum at 180 uCi, ip administered 9 days after tumor implantation as six fractionated doses every 4 days measured after 2 weeks of last dose by gamma counting; type: functional
Outline: (§3)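 OVCAR-3 ip xenografts in athymic mice; six fractionated ip doses every 4 days, total 180 μCi/mouse, with PBS or vehicle ip controls. Nonadherent tumor cells recovered by peritoneal lavage at necropsy, counted and pellet-weighed.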

[7] = Stability in human OVCAR-3 cells expressing androgen receptor assessed as half life at 0.01 to 5 uCi/mL by silica gel instant thin layer chromatography; type: ADME, cell-based
[8] = Ratio of drug level in tumor to liver in athymic NCr mouse xenografted with human OVCAR-3 cells at 180 uCi, ip administered 9 days after tumor implantation as six fractionated doses every 4 days measured after 1.5 hrs by gamma counting; type: ADME, organism-based; conditions: in vivo
[9] = Chemical stability in phosphate buffer saline at 0.85 uCi after 1265 mins by HPLC analysis; type: physicochemical
[10] = Ratio of drug level in tumor to kidney in athymic NCr mouse xenografted with human OVCAR-3 cells at 180 uCi, ip administered 9 days after tumor implantation as six fractionated doses every 4 days measured after 72 hrs by gamma counting; type: ADME, organism-based; conditions: in vivo
[11] = Ratio of drug level in tumor to kidney in athymic NCr mouse xenografted with human OVCAR-3 cells at 180 uCi, ip administered 9 days after tumor implantation as six fractionated doses every 4 days measured after 48 hrs by gamma counting; type: ADME, organism-based; conditions: in vivo
[12] = Ratio of drug level in tumor to liver in athymic NCr mouse xenografted with human OVCAR-3 cells at 180 uCi, ip administered 9 days after tumor implantation as six fractionated doses every 4 days measured after 48 hrs by gamma counting; type: ADME, organism-based; conditions: in vivo
Mus musculus [13] = assay: Toxicity in ip dosed athymic NCr mouse assessed as change in body weight measured after 21 days; type: organism-based; conditions: in vivo, 504 h
OVCAR-3 [14] = assay: Antitumor activity against human OVCAR-3 cells xenografted in athymic NCr mouse assessed as number of nonadherent cancer cells in peritoneum at 180 uCi, ip administered 9 days after tumor implantation as six fractionated doses every 4 days measured after 2 weeks of last dose by gamma counting; type: functional; outline: as §3
[15] = Stability in rabbit serum assessed as half life at 10 to 20 uCi/mL by reversed phase HPLC analysis; type: ADME, cell-free, Oryctolagus cuniculus; outline: as §2

Compound	remaining at 40 min, 20 uCi [1] [%]	Activity [2]	Activity (Mus musculus [3]) [g/dL]	Drug uptake (LNCaP) [%]	Drug uptake (Spleen) [%ID]	Drug uptake [4] [%ID]	Activity [5]	Drug uptake (Stomach) [%ID]	t1/2 (Serum) [days]	Activity (OVCAR-3 [6])	half-life [7] [days]	Ratio [8]	Stability [9]	Ratio [10]	Ratio [11]	Ratio [12]	Activity (Mus musculus [13])	Activity (OVCAR-3 [14])	t1/2 [15] [days]
C[C@]12CCC(=O)C[C@@H]1CC[C@@H]1[C@@H]2CC[C@]2(C)[C@@H](OC(=O)CCC(=O)O[C@H]3C[C@H](n4cc([125I])c(=O)[nH]c4=O)O[C@@H]3COP(=O)(O)O)CC[C@@H]12	60	Active	12.2	30	0.043	0.008	Active	0.009	–	–	–	–	–	–	–	–	–	–	–
C[C@]12CCC(=O)C[C@@H]1CC[C@@H]1[C@@H]2CC[C@]2(C)[C@@H](OC(=O)CCC(=O)O[C@H]3C[C@H](n4cc([125I])c(=O)[nH]c4=O)O[C@@H]3CO)CC[C@@H]12	–	–	–	–	–	–	–	–	0.612	380000000	60	1.4	Stable	31.9	61.8	34.4	Non-toxic	1250000000	0.238
